# ChEMBL document CHEMBL4699431, “Design and synthesis of substituted (1-(benzyl)-1H-1,2,3-triazol-4-yl)(piperazin-1-yl)methanone conjugates: study on their apoptosis inducing ability and tubulin polymerization inhibition” (RSC Med Chem, 2020)
# Calls of active or inactive are those of the source. The calls are words filed in the database; no cut-off is given here.
# How the values were obtained:
# BT-474 [1] = test: Cell cycle arrest in human BT-474 cells assessed as increase in accumulation in G2/M phase at 2.5 uM by propidium iodide staining based flow cytometry(reference value: 19.35%); type: functional
# In short: (§1)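 Seeded at 1 x 10⁵ cells/well, after 24 h serum-starved 6 h to synchronize, then returned to FBS-containing medium and treated at 0.5, 1 and 2.5 μM. Harvested cells were PBS-washed, fixed in ice-cold 70% ethanol, stained with propidium iodide (50 μg/mL) plus RNase A for 20 min at 37 °C in the dark. About 10,000 events analysed by flow cytometry.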
# BT-474 [2] = test: Induction of apoptosis in human BT-474 cells assessed as chromatin damage at 0.5 to 2.5 uM incubated for 24 hrs by DAPI staining based DAPI staining based confocal microscopic analysis; type: functional, cell-based; conditions: dose microM 0.5-2.5, time 24.0 hrs
# BT-474 [3] = test: Induction of apoptosis in human BT-474 cells after 48 hrs by Annexin-V alexa fluor 488/PI staining based flow cytometry analysis; conditions: dose microM 0.5-2.5, time 48.0 hrs
# NCI-H460 = test: Cytotoxicity against human NCI-H460 cells assessed as reduction in cell viability incubated for 48 hrs by MTT assay; type: functional, cell-based; conditions: NCI-H460, 48 h
# In short: (§2)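 Cells plated at 3000-4500 per well and treated after 24 h. DMSO stocks (20 mM) were diluted in medium to final DMSO <0.1%, twofold series […], 48 h. MTT (0.5 mg/mL) was added for 4 h, formazan dissolved in DMSO, absorbance read at 570 nm.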
# BT-474 [4] = test: Induction of mitochondrial membrane potential loss in human BT-474 cells assessed as depolarized cell population (P2) at 1 uM incubated for 48 hrs by JC1 staining based flow cytometry (reference value: 0.48 %); type: functional
# In short: (§3)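 Cells (1x10⁶/mL) adhered overnight, then exposed to 0.5, 1 and 2.5 μM for 48 h. Collected, PBS-washed, incubated with JC-1 dye (1 μM) for 30 min at 37 °C, washed twice, trypsinized, centrifuged and read by flow cytometry.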
# Tubulin (Homo sapiens) = Tubulin (Homo sapiens) (UniProt P68371+Q9H4B7+P0DPH7+P68366+Q13509+Q71U36+P04350+Q3ZCM7+P07437+P68363+Q9BQE3+Q6PEY2+Q13885+Q9BVA1+Q9BUF5); test: Inhibition of tubulin polymerization in human BT-474 cells assessed as microtubule disruption at 2 uM by immunohistochemistry assay; type: cell-based
# In short: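 Cells on glass coverslips exposed 48 h to 2 μM, with CA-4 as positive control. Fixed in 4% paraformaldehyde 20 min, permeabilized with 0.2% Triton X-100 5 min, held in methanol overnight at 4 °C, blocked in 1% BSA 60 min. Stained with α-tubulin antibody (1:1000, 2 h) then FITC anti-mouse secondary 1 h; microtubule network imaged by confocal microscopy.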
# BT-474 [5] = test: Induction of apoptosis in human BT-474 cells assessed as chromatin condensation incubated for 48 hrs by acridine orange/ethidium bromide double staining-based fluorescence microscopic analysis; type: functional, cell-based; conditions: dose microM 0.5-2.5, time 48.0 hrs
# In short: (§4)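 Plated at 5×10^4 cells/well, treated after 24 h and held 48 h at 37 °C, 5% CO₂. Acridine orange and ethidium bromide (10 µg/mL each) added in equal volumes, then cells viewed by fluorescence microscopy at 200x.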
# BT-474 [6] = test: Induction of mitochondrial membrane potential loss in human BT-474 cells assessed as depolarized cell population (P1) at 1 uM incubated for 48 hrs by JC1 staining based flow cytometry (reference value: 98.09 %); type: functional; in short: as §3
# BT-474 [7] = test: Cell cycle arrest in human BT-474 cells assessed as increase in accumulation in G1 phase at 1 uM by propidium iodide staining based flow cytometry(reference value: 4.06%); type: functional; in short: as §1
# MCF7 = test: Cytotoxicity against human MCF-7 cells assessed as reduction in cell viability incubated for 48 hrs by MTT assay; type: functional, cell-based; conditions: MCF7, 48 h; in short: as §2
# BT-474 [8] = test: Induction of apoptosis in human BT-474 cells assessed as membrane bleeding incubated for 48 hrs by acridine orange/ethidium bromide double staining-based fluorescence microscopic analysis; type: functional, cell-based; conditions: dose microM 0.5-2.5, time 48.0 hrs; in short: as §4
# BT-474 [9] = test: Cell cycle arrest in human BT-474 cells assessed as increase in accumulation in G2/M phase at 1 uM by propidium iodide staining based flow cytometry(reference value: 19.35%); type: functional; in short: as §1
# BT-474 [10] = test: Induction of morphological changes in human BT-474 cells assessed as […] incubated for 48 hrs by phase-contrast microscope method; type: functional, cell-based; conditions: dose microM 0.5-2.5, time 48.0 hrs
# In short: (§5)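 Plated at 5×10^4 cells/well, dosed after 24 h at 0.5, 1 and 2.5 μM. After 48 h, morphology was examined and photographed under phase-contrast microscopy.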
# BT-474 [11] = test: Induction of morphological changes in human BT-474 cells assessed reduction in number of viable cells incubated for 48 hrs by phase-contrast microscope method; type: functional, cell-based; conditions: dose microM 0.5-2.5, time 48.0 hrs; in short: as §5
# BT-474 [12] = test: Cell cycle arrest in human BT-474 cells assessed as increase in accumulation in S phase at 0.5 uM by propidium iodide staining based flow cytometry(reference value: 2.22%); type: functional; in short: as §1
# HaCaT = test: Cytotoxicity against human HaCaT cells assessed as reduction in cell viability incubated for 48 hrs by MTT assay; type: functional, cell-based; in short: as §2
# BT-474 [13] = test: Induction of apoptosis in human BT-474 cells assessed as non-uniform distribution of chromatin incubated for 48 hrs by acridine orange/ethidium bromide double staining-based fluorescence microscopic analysis; type: functional, cell-based; conditions: dose microM 0.5-2.5, time 48.0 hrs; in short: as §4
# BT-474 [14] = test: Cell cycle arrest in human BT-474 cells assessed as decrease in G0/G1 accumulation in phase at 0.5 uM by propidium iodide staining based flow cytometry(reference value: 60.53%); type: functional; design: scale not given: the % may be the effect or the level left; in short: as §1
# BT-474 [15] = test: Induction of mitochondrial membrane potential loss in human BT-474 cells assessed as depolarized cell population (P2) at 0.5 uM incubated for 48 hrs by JC1 staining based flow cytometry (reference value: 0.48 %); type: functional; in short: as §3
# BT-474 [16] = test: Cell cycle arrest in human BT-474 cells assessed as increase in accumulation in G2/M phase at 0.5 uM by propidium iodide staining based flow cytometry(reference value: 19.35%); type: functional; in short: as §1
# BT-474 [17] = test: Induction of mitochondrial membrane potential loss in human BT-474 cells assessed as depolarized cell population (P1) at 0.5 uM incubated for 48 hrs by JC1 staining based flow cytometry (reference value: 98.09 %); type: functional; in short: as §3
# BT-474 [18] = test: Induction of mitochondrial membrane potential loss in human BT-474 cells assessed as depolarized cell population (P2) at 2.5 uM incubated for 48 hrs by JC1 staining based flow cytometry (reference value: 0.48 %); type: functional; in short: as §3
# BT-474 [19] = test: Cell cycle arrest in human BT-474 cells assessed as decrease in G0/G1 accumulation in phase at 1 uM by propidium iodide staining based flow cytometry(reference value: 60.53%); type: functional; design: scale not given: the % may be the effect or the level left; in short: as §1
# BT-474 [20] = test: Inhibition of clonogenicity in human BT-474 cells assessed as reduction in colony formation measured after 7 days by crystal violet staining; type: functional, cell-based; conditions: dose microM 0.5-2.5, time 7.0 day
# In short: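 100 cells/well in 6-well plates; after overnight attachment, treated 12 h, then grown in fresh medium at 37 °C, 5% CO₂ with medium changed every 2 days. Colonies fixed and stained with 1% crystal violet in methanol for 3 h, counted by imaging, expressed as percent of untreated control.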
# BT-474 [21] = test: Cell cycle arrest in human BT-474 cells assessed as increase in accumulation in G1 phase at 2.5 uM by propidium iodide staining based flow cytometry(reference value: 4.06%); type: functional; in short: as §1
smiles,measurement,setting,value
O=C(c1cn(Cc2cccc(Oc3ccccc3)c2)nn1)N1CCN(S(=O)(=O)c2ccc(Br)cc2)CC1,Activity,BT-474 [1],63.41%
same,Activity,BT-474 [2],Active
same,Activity,BT-474 [3],Dose-dependent effect
same,IC50,NCI-H460,4.88 µM
same,Activity,BT-474 [4],61.44%
same,inhibition,Tubulin (Homo sapiens),Active
same,Activity,BT-474 [5],Dose-dependent effect
same,Activity,BT-474 [6],41.46%
same,Activity,BT-474 [7],9.41%
same,IC50,MCF7,2.34 µM
same,Activity,BT-474 [8],Dose-dependent effect
same,Activity,BT-474 [9],62.72%
same,Activity,BT-474 [10],Active
same,Activity,BT-474 [11],Active
same,Activity,BT-474 [12],7.02%
same,IC50,HaCaT,3.68 µM
same,Activity,BT-474 [13],Dose-dependent effect
same,Activity,BT-474 [14],10.83%
same,Activity,BT-474 [15],50.48%
same,Activity,BT-474 [16],58.93%
same,Activity,BT-474 [17],50.26%
same,Activity,BT-474 [18],89.84%
same,Activity,BT-474 [19],9.64%
same,inhibition,BT-474 [20],Dose-dependent effect
same,Activity,BT-474 [21],11.3%
